Series [1] has as its system Leishmania infantum. Briefly: Antileishmanial activity against intracellular Leishmania infantum chagasi MHOM/BR/00/1669 amastigotes infected in mouse RAW264.7 cells assessed as inhibition of parasite growth after 48 hrs. The series is classed as functional, organism-based. To be noted: chagasi MHOM/BR/00/1669, RAW264.7, 48 h. The gist of the method:
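RAW 264.7 macrophages (4×10^5/well, RPMI-1640 + 10% FBS) adhered for 24 h, then infected with promastigotes at 1:10 for 2 h. Non-adherent parasites rinsed off and cells held 72 h. Compounds added from ethanol stocks in six two-fold dilutions for 48 h at 37 °C, 5% CO2. Amastigotes detected by cell ELISA (saponin permeabilization, rabbit anti-Leishmania serum 1:500, peroxidase anti-rabbit, OPD, 492 nm).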

Series [2] in a line: Cytotoxicity against mouse RAW264.7 cells assessed as cell survival at 100 ug/ml after 48 hrs by MTT assay. Type of series: cell-based. Particulars: read-out: Survival. A digest of the protocol:
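RAW 264.7 cells were seeded at 4×10^4/well. Compounds were dissolved at 0.2% in ethanol and diluted in M199 medium, highest concentration 100 µg/mL. Cells were exposed for 48 h at 37 °C in humidified 5% CO2, with […] vehicle controls. Viability was read by MTT.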
Background: Formazan colour is commonly taken as a measure of viable cells.

Series [3] concerns Leishmania infantum. Briefly: Antileishmanial activity against axenically cultured Leishmania infantum chagasi MHOM/BR/00/1669 promastigotes assessed as inhibition of parasite growth after 24 hrs. To be noted: chagasi MHOM/BR/00/1669, 24 h.
For series [4], the system named is Leishmania infantum. Briefly: Antileishmanial activity against intracellular Leishmania infantum chagasi MHOM/BR/00/1669 amastigotes infected in BALB/c mouse assessed as inhibition of parasite growth in spleen at 100 mg/kg, ip once daily treated after 30 days post infection for 30 days. The series is classed as functional, organism-based. Further details: dose 100 mg/kg. A digest of the protocol:
(§1)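 Male BALB/c mice, 21 days old, infected IP with 1×10^7 Ficoll-purified metacyclic promastigotes; infection confirmed by liver and spleen imprints at 35 days. Compounds given IP at 100 mg/kg once daily for 30 days, 0.5 mL injected, n = 5 per group. Controls were Glucantime (80 mg/Kg intramuscular) and water. Liver and spleen collected afterwards; amastigotes detected qualitatively by anti-Leishmania immunohistochemistry with DAB.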

For series [5], the system named is Leishmania infantum. Briefly: Antileishmanial activity against intracellular Leishmania infantum chagasi MHOM/BR/00/1669 amastigotes infected in BALB/c mouse assessed as inhibition of parasite growth in liver at 100 mg/kg, ip once daily treated after 30 days post infection for 30 days. Details: dose 100 mg/kg. The series is classed as functional, organism-based. A digest of the protocol: as §1

Values after ≈ are worked out from the molar mass of the structure shown. Active and inactive are the calls of the source. No cut-off for these calls is given here. Where only a bound is given, the exact number is not on record here.

The term EC50 denotes the concentration giving half of the maximal effect. Consider `CC(=O)Oc1cc(C)ccc1C(C)C`, for which the figures for the EC50 in series [1] and in series [3] were 10.9 µg/mL (≈ 57 µM) and 9.07 µg/mL (≈ 47.2 µM), respectively. Further, in series [2], the viability at 48 h, 100 ug/ml was > 100%. The outcome in series [4] was inactive. In series [5], the result was Active.

Consider `Cc1ccc(C(C)C)c(OC(=O)c2ccccc2)c1`, for which the EC50 in series [1] turned out to be 15.1 µg/mL (≈ 59.3 µM); in series [3] it was 8.67 µg/mL (≈ 34.1 µM). The viability at 48 h, 100 ug/ml in series [2] is 63.6%. In addition, the result in series [4] and in series [5] was Active.

In the case of `C[C@@H]1[C@H](O)[C@@H](C)/C=C/C=C/C=C/C=C/C=C/C=C/C=C/[C@H](O[C@@H]2O[C@H](C)[C@@H](O)[C@H](N)[C@@H]2O)C[C@@H]2O[C@](O)(C[C@@H](O)C[C@@H](O)[C@H](O)CC[C@@H](O)C[C@@H](O)CC(=O)O[C@H]1C)C[C@H](O)[C@H]2C(=O)O` [AMPHOTERICIN B], in series [1], the concentration for a half-maximal effect (EC50) turned out to be 20.4 µg/mL (≈ 22.1 µM). For the same compound, the viability at 48 h, 100 ug/ml in series [2] amounted to 98.5%.

In the case of `C=CCc1ccc(O)c(OC)c1` [EUGENOL], the EC50 is 20.8 µg/mL (≈ 127 µM) in series [1] and 56.1 µg/mL (≈ 342 µM) in series [3]. Also, the viability at 48 h, 100 ug/ml in series [2] is 29%.

For `C=CCc1ccc(OC(C)=O)c(OC)c1` [EUGENYL ACETATE], the concentration for a half-maximal effect (EC50) in series [1] stood at 18.5 µg/mL; in series [3] it was 23.2 µg/mL. The viability at 48 h, 100 ug/ml in series [2] is > 100%. The result in series [4] and in series [5] was Active.

On to `C=CCc1ccc(OC(=O)c2ccccc2)c(OC)c1` [EUGENYL BENZOAT], for which the 50% effective concentration (EC50) in series [1] stood at 14.9 µg/mL (≈ 55.6 µM); in series [3], 10.6 µg/mL (≈ 39.4 µM). Besides, the viability at 48 h, 100 ug/ml in series [2] was found to be 97.7%. For the same compound, the outcome in series [4] and in series [5] was Active.

With `N=C(N)c1ccc(OCCCCCOc2ccc(C(=N)N)cc2)cc1` [PENTAMIDINE], the viability at 48 h, 100 ug/ml in series [2] was 85.6%. Further, the 50% effective concentration (EC50) in series [3] was determined as 5.3 µg/mL (≈ 15.6 µM).

For the compound `Cc1ccc(C(C)C)c(O)c1` [THYMOL], in series [1], the half-maximal effective concentration (EC50) was determined as 23.9 µg/mL (≈ 159 µM). Also, the viability at 48 h, 100 ug/ml in series [2] was 36.5%.

For MEGLUMINE ANTIMONATE, in series [4], the result was inactive.
